In ChEMBL document CHEMBL1125399, “Perfluorocarbon-based antidiabetic agents” (1992) one finds Activity data, which are given here for 74 compounds.

Molecules are shown by their SMILES.

The species named for the first assay is Mus musculus. The assay can be described thus: Percent plasma glucose concentration of drug treated mice (ob/ob) relative to vehicle control animals. In kind it is functional. An outline of the steps: (§1)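 Female ob/ob mice, 10 weeks old, fed ad libitum, in groups of 7–11. Dosed po once daily for 4 days in 0.5% methyl cellulose vehicle. Decapitated the next morning; 0.1 mL blood into saline with Trasylol and EDTA; plasma glucose by autoanalyzer. Reciprocal-transformed (y = 160/x) harmonic mean given as % of vehicle. Bonferroni-adjusted comparisons.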
Consider `O=C(NCCc1nnn[nH]1)C(F)(F)C(F)(F)C(F)(F)C(F)(F)C(F)(F)C(F)(F)C(F)(F)C(F)(F)F`, for which the Activity is 65%.

Consider `O=C(O)C(F)(F)C(F)(F)C(F)(F)C(F)(F)C(F)(F)C(F)(F)C(F)(F)F`, for which the Activity worked out at 60%. Still for that read-out and setting: next, `O=C(Nc1ncccn1)C(F)(F)C(F)(F)C(F)(F)C(F)(F)C(F)(F)C(F)(F)C(F)(F)F`: 49%; `O=C(Nc1ccc(CCCCc2nn[nH]n2)cc1)C(F)(F)C(F)(F)C(F)(F)C(F)(F)C(F)(F)C(F)(F)C(F)(F)F`: 73%. In turn, `O=C(Nc1ccc(Cc2nnn[nH]2)cc1)C(F)(F)C(F)(F)C(F)(F)C(F)(F)C(F)(F)C(F)(F)C(F)(F)C(F)(F)C(F)(F)F` came in with an Activity of 71%. As to `O=C(Nc1ccccc1Cc1nn[nH]n1)C(F)(F)C(F)(F)C(F)(F)C(F)(F)C(F)(F)C(F)(F)C(F)(F)F`, the Activity was determined as 66%. Same read-out and setting: next, `O=C(Nc1ccccc1Cc1nn[n-]n1)C(F)(F)C(F)(F)C(F)(F)F.[Na+]`: 84%; `O=C(Nc1cccc(Cc2nn[n-]n2)c1)C(F)(F)C(F)(F)C(F)(F)F.[Na+]`: 71%.

The compound `O=C(Nc1ccc(Cc2nn[nH]n2)cc1)C(F)(F)C(F)(F)C(F)(F)F` displayed an Activity of 96%. Same read-out and setting: next, `O=C(N1CCN(c2ccccn2)CC1)C(F)(F)C(F)(F)C(F)(F)C(F)(F)C(F)(F)C(F)(F)C(F)(F)F`: 76%; `O=C(Nc1ccccc1O)C(F)(F)C(F)(F)C(F)(F)C(F)(F)C(F)(F)C(F)(F)C(F)(F)F`: 85%; `O=C(Nc1ccc(Cc2nnn[nH]2)cc1)C(F)(F)C(F)(F)C(F)(F)C(F)(F)C(F)(F)C(F)(F)C(F)(F)C(F)(F)F`: 63%. The same measure, in the same setting: then `O=C(Nc1cccc2ncccc12)C(F)(F)C(F)(F)C(F)(F)C(F)(F)C(F)(F)C(F)(F)C(F)(F)F`, with 64%; and `O=C(Nc1ccc(Cc2nn[nH]n2)cc1)c1cc(C(F)(F)F)cc(C(F)(F)F)c1`, with 82%; and `O=C(NCCCCCc1nn[nH]n1)C(F)(F)C(F)(F)C(F)(F)C(F)(F)C(F)(F)C(F)(F)C(F)(F)C(F)(F)F`, with 57%. As for `O=C(Nc1ccc(Cc2nnnn2Cc2ccccc2)cc1)C(F)(F)C(F)(F)C(F)(F)C(F)(F)C(F)(F)C(F)(F)C(F)(F)F`, the Activity is 82%. `O=C(NCC(F)(F)C(F)(F)C(F)(F)F)c1cccc(Cc2nn[nH]n2)c1` returned an Activity of 93%. Compound `O=C(N1CCc2ccccc2C1)C(F)(F)C(F)(F)C(F)(F)C(F)(F)C(F)(F)C(F)(F)C(F)(F)F` displayed an Activity of 87%. Same read-out and setting: then `O=C(Nc1ccc(Cc2nnn[nH]2)cc1)C(F)(F)C(F)(F)C(F)(F)C(F)(F)C(F)(F)C(F)(F)F`, with 93%; and `O=C(Nc1ccc(CCCc2nn[nH]n2)cc1)C(F)(F)C(F)(F)C(F)(F)F`, with 72%.

In turn, `O=C(Nc1ccc(Cc2nn[n-]n2)cc1)C(F)(F)C(F)(F)C(F)(F)C(F)(F)C(F)(F)C(F)(F)C(F)(F)F.[Na+]` had an Activity of 55%. Same read-out and setting: then `O=C(O)C(F)(F)C(F)(F)C(F)(F)F`, with 101%; and `O=C(NCC(F)(F)C(F)(F)C(F)(F)F)c1ccc(Cc2nn[nH]n2)cc1`, with 90%; and `O=C(NCCCCCc1nn[n-]n1)C(F)(F)C(F)(F)C(F)(F)C(F)(F)C(F)(F)C(F)(F)C(F)(F)C(F)(F)F.[Na+]`, with 62%. Same read-out and setting: then `O=C(NO)C(F)(F)C(F)(F)C(F)(F)C(F)(F)C(F)(F)C(F)(F)C(F)(F)F`, with 52%; and `O=C(Nc1ccc(CCCc2nn[nH]n2)cc1)C(F)(F)C(F)(F)C(F)(F)C(F)(F)C(F)(F)C(F)(F)C(F)(F)F`, with 63%. Same read-out and setting: then `O=C(Nc1ccc(CCc2nn[nH]n2)cc1)C(F)(F)C(F)(F)C(F)(F)C(F)(F)C(F)(F)C(F)(F)C(F)(F)F`, with 119%; and `CCCCCCCCC(=O)NCCCCCc1nnn[nH]1`, with 100%.

Turning to `O=C(Nc1ccccn1)C(F)(F)C(F)(F)C(F)(F)C(F)(F)C(F)(F)C(F)(F)C(F)(F)F`, the Activity is 56%. The same measure, in the same setting: next, `O=C(Nc1ccc(-c2nn[nH]n2)cc1)C(F)(F)C(F)(F)C(F)(F)C(F)(F)C(F)(F)C(F)(F)C(F)(F)F`: 82%; `O=C(N(Cc1ccccc1)c1cccc(Cc2nn[nH]n2)c1)C(F)(F)C(F)(F)C(F)(F)F`: 78%.

`Cc1csc(=N)n1C(=O)C(F)(F)C(F)(F)C(F)(F)C(F)(F)C(F)(F)C(F)(F)C(F)(F)F`: the Activity is reported as 94%.

`OCC(F)(F)C(F)(F)C(F)(F)C(F)(F)C(F)(F)C(F)(F)C(F)F` displayed an Activity of 67%.

For `O=C(Nc1ccccc1Cc1nn[nH]n1)C(F)(F)C(F)(F)C(F)(F)F`, the Activity worked out at 91%. For `NCC(F)(F)C(F)(F)C(F)(F)C(F)(F)C(F)(F)C(F)(F)C(F)(F)F`, the Activity was 84%. On the same count and under the same terms, then `O=C(NCc1ccccc1)C(F)(F)C(F)(F)C(F)(F)C(F)(F)C(F)(F)C(F)(F)C(F)(F)F`, with 106%; and `CC1(COc2ccc(CC3SC(=O)NC3=O)cc2)CCCCC1` (centres undefined) [CIGLITAZONE], with 70%. Still for that read-out and setting: next, `NC(=O)C(F)(F)C(F)(F)C(F)(F)C(F)(F)C(F)(F)C(F)(F)C(F)(F)F`: 65%; `O=C(Nc1ccc(Cc2nnn[nH]2)cc1)C(F)(F)C(F)(F)F`: 86%.

In turn, `COc1ccc2c(c1)CCCN2C(=O)C(F)(F)C(F)(F)C(F)(F)C(F)(F)C(F)(F)C(F)(F)C(F)(F)F` came in with an Activity of 132%. Still for that read-out and setting: then `CCCCCCCCCCCCCCCCCC(=O)Nc1ccc(Cc2nn[nH]n2)cc1`, with 108%; and `CN(C(=O)C(F)(F)C(F)(F)C(F)(F)C(F)(F)C(F)(F)C(F)(F)C(F)(F)F)c1ccc(Cc2nnn(C)n2)cc1`, with 70%. On the same count and under the same terms, next, `O=C(Nc1ccc(Cc2nn[nH]n2)cc1)c1c(F)c(F)c(F)c(F)c1F`: 75%; `O=C(NCCc1ccccn1)C(F)(F)C(F)(F)C(F)(F)C(F)(F)C(F)(F)C(F)(F)C(F)(F)F`: 63%. The same measure, in the same setting: next, `CCNS(=O)(=O)C(F)(F)C(F)(F)C(F)(F)C(F)(F)C(F)(F)C(F)(F)C(F)(F)C(F)(F)F` [SULFLURAMID]: 90%.

In the case of `O=C(Nc1ccc(Cc2nnn[nH]2)cc1)C(F)(F)C(F)(F)C(F)(F)C(F)(F)F`, the Activity is listed as 92%. As to `O=C(Nc1ccc(CCc2nn[nH]n2)cc1)C(F)(F)C(F)(F)C(F)(F)F`, the Activity is 76%.

`O=C(Nc1ccc(Cc2nnn[nH]2)cc1)C(F)(F)F`: the Activity was found to be 104%.

`O=C(Nc1cccc(Cc2nn[nH]n2)c1)C(F)(F)C(F)(F)C(F)(F)F` registered an Activity of 86%. For `CCOC(=O)C(F)(F)C(F)(F)C(F)(F)C(F)(F)C(F)(F)C(F)(F)C(F)(F)F`, the Activity turned out to be 72%.

For `O=C(Nc1ccc(Cc2nnn[nH]2)cc1)C(F)(F)C(F)(F)C(F)(F)C(F)(F)C(F)(F)C(F)(F)C(F)(F)C(F)F`, the Activity worked out at 65%. Still for that read-out and setting: next, `O=C(NCCCCCc1nn[n-]n1)C(F)(F)C(F)(F)C(F)(F)C(F)(F)C(F)(F)C(F)(F)C(F)(F)F.[Na+]`: 48%. On the same count and under the same terms, next, `O=C(Nc1ccc(Cc2nnn[nH]2)cc1)C(F)(F)C(F)(F)C(F)(F)C(F)(F)C(F)(F)C(F)(F)C(F)(F)C(F)(F)C(F)(F)C(F)F`: 62%. Still for that read-out and setting: next, `O=C(NCCCCCc1nn[nH]n1)C(F)(F)C(F)(F)C(F)(F)C(F)(F)C(F)(F)C(F)(F)C(F)(F)F`: 54%; `O=C(Nc1cccc(Cc2nn[nH]n2)c1)C(F)(F)C(F)(F)C(F)(F)C(F)(F)C(F)(F)C(F)(F)C(F)(F)F`: 60%. The compound `O=C(N1CCCc2ccccc21)C(F)(F)C(F)(F)C(F)(F)C(F)(F)C(F)(F)C(F)(F)C(F)(F)F` returned an Activity of 115%.

Compound `O=C(NCCCCCc1nnn[nH]1)C(F)(F)C(F)(F)C(F)(F)F` yielded an Activity of 91%. Same read-out and setting: then `O=C(Nc1ccccc1)C(F)(F)C(F)(F)C(F)(F)C(F)(F)C(F)(F)C(F)(F)C(F)(F)F`, with 74%; and `O=C(Nc1cccnc1)C(F)(F)C(F)(F)C(F)(F)C(F)(F)C(F)(F)C(F)(F)C(F)(F)F`, with 74%. Still for that read-out and setting: next, `O=C(Nc1nn[nH]n1)C(F)(F)C(F)(F)C(F)(F)C(F)(F)C(F)(F)C(F)(F)C(F)(F)F`: 64%; `O=C(Nc1ccc(F)cc1)C(F)(F)C(F)(F)C(F)(F)C(F)(F)C(F)(F)C(F)(F)C(F)(F)F`: 91%; `O=C(NCCCCCc1nnn[nH]1)C(F)(F)F`: 95%.

A further assay has as its system Mus musculus. As to the kind of experiment: Percent plasma glucose concentration of drug treated mice (ob/ob) relative to vehicle control animals following 75 mg/kg administration. In kind it is functional. An outline of the steps: as §1
For `FC(F)C(F)(F)C(F)(F)C(F)(F)C(F)(F)C(F)(F)C(F)(F)F`, the Activity came out at 90%. Same read-out and setting: then `Cc1ccc(NC(=O)C(F)(F)C(F)(F)C(F)(F)C(F)(F)C(F)(F)C(F)(F)C(F)(F)F)cc1`, with 58%. Same read-out and setting: then `OC(c1ccccc1)C(F)(F)C(F)(F)C(F)(F)C(F)(F)C(F)(F)C(F)(F)C(F)(F)C(F)(F)F` (centres undefined), with 64%; and `O=C(CCC(F)(F)F)Nc1ccc(Cc2nn[nH]n2)cc1`, with 104%. On the same count and under the same terms, next, `O=C(O)C(F)(F)C(F)(F)C(F)(F)C(F)(F)C(F)(F)C(F)(F)F`: 107%. Take `O=C(Nc1ccc(-c2nn[nH]n2)cc1)C(F)(F)C(F)(F)C(F)(F)F`: the Activity is recorded as 75%. Take `O=C(Nc1ccc(Cc2nn[nH]n2)cc1)c1ccc(C(F)(F)F)cc1`: the Activity is on record as 130%. Same read-out and setting: next, `CCCC(=O)Nc1ccc(Cc2nn[nH]n2)cc1`: 108%.

The compound `COC(=O)NCC(F)(F)C(F)(F)C(F)(F)C(F)(F)C(F)(F)C(F)(F)C(F)(F)F` showed an Activity of 57%. Still for that read-out and setting: then `N#CCc1ccc(NC(=O)C(F)(F)C(F)(F)C(F)(F)C(F)(F)C(F)(F)C(F)(F)C(F)(F)F)cc1`, with 69%; and `CCCCNC(=O)C(F)(F)C(F)(F)C(F)(F)C(F)(F)C(F)(F)C(F)(F)C(F)(F)F`, with 70%; and `FC(F)(F)C(F)(F)C(F)(F)CNc1ccc(Cc2nn[nH]n2)cc1`, with 99%.
